Consider 70 molecules from ChEMBL document CHEMBL4513216, “Probing the Open Global Health Chemical Diversity Library for Multistage-Active Starting Points for Next-Generation Antimalarials” (ACS Infect Dis, 2020).

This series in a line: Toxicity liver stage against HepG2, at 10uM. The series is classed as cell-based. Further details: test concentration 10 uM, cell line HepG2-A16-CD81EGFP. The note with it: human, HepG2-A16-CD81EGFP cells; read-out: INHIBITION
In outline: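 Uninfected HepG2-A16-CD81EGFP cells, 3 × 10^3 per well, 1536-well, plated on prespotted compound at 10 μM final, parasite-free screening media added to match infected plates; puromycin 10 μM positive, DMSO 0.5% negative; run in parallel with 48 h PbLuc assay at 37 °C, 5% CO2; viability by CellTiter-Glo luminescence, normalized to controls.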
Take `CCc1nsc(NC2CC(=O)N(C3CC3)C2)n1` (stereo not given): the cytotoxicity at 10 µM was 9.43%.
Under `CN(C)S(=O)(=O)N1CCC(c2nnc(C(F)(F)F)o2)CC1` stands 3.79%; under `c1cncc(CN(Cc2ccc3c(c2)OCCO3)CC2CCCO2)c1` (stereo not given), 1.22%; under `Cc1ccc(-c2nc(C(=O)N3CCOCC3)cs2)c(C)c1`, 0.22%.
In the case of `O=C(CCCNC(=O)NCC1CCCO1)Nc1ccc(Cl)cc1` (stereo not given), the cytotoxicity at 10 µM is -4.52%.
Next, `O=C(NCc1nnc2n1CCCCC2)N(CC1CCOC1)C1CC1` (stereo not given): 5.63%; `CC(CCNC(=O)NCCc1ccncc1)c1ccccc1` (stereo not given): -5.82%.
For `CS(=O)(=O)NCC1CCN(Cc2cc3ccccc3[nH]c2=O)C1` (stereo not given), the cytotoxicity at 10 µM was -6.92%.
Next, `CCCc1cc(C(=O)NC2CCCCNC2=O)[nH]n1` (stereo not given): 0.828%; `Cc1cc(NC(C)C(=O)NCc2ccccc2)nc(-c2ccncc2)n1` (stereo not given): 0.563%.
Regarding `Cc1noc([C@H]2C[C@@H]3CCN(C(=O)C4CCOCC4)C[C@H]3O2)n1`, the cytotoxicity at 10 µM worked out at 7.62%.
On to `CCC[C@H]1CN(C2CCOCC2)C[C@@H]1NC(=O)CCn1ccnc1C`, for which the cytotoxicity at 10 µM stood at 5.78%.
With `Cc1cc(C)cc(Nc2nc(C)cc(=O)n2CC(=O)NC(C)C)c1`, the cytotoxicity at 10 µM is -7.3%.
`CN1[C@@H]2CC[C@H]1CN(C(=O)c1nnc3n1CCCC3)CC2`: the cytotoxicity at 10 µM is -10.6%.
Next, `O=C1c2cccnc2OC(CN2CCOCC2)CN1C1CCC1` (stereo not given): -4.18%.
Regarding `Cc1cc(C)nc(Nc2cc(C)nc(C3CCN(C(=O)CO)C3)n2)n1` (stereo not given), the cytotoxicity at 10 µM stood at 5.34%.
As for `CN(Cc1ccccc1)CC(C)(C)NC(=O)c1cnccn1`, the cytotoxicity at 10 µM stood at 6.95%.
On to `Cn1nnc2c1C(COCC1CC1)CN(C(=O)C1=CCCC1)C2` (stereo not given), for which the cytotoxicity at 10 µM was -102%.
Turning to `Cc1nc2n(n1)CC(NCC(=O)Nc1cc(C)on1)CC2` (stereo not given), the cytotoxicity at 10 µM is -12.8%.
With `CCCS(=O)(=O)CC(=O)N1CCN(CC2CC2)c2ccccc21`, the cytotoxicity at 10 µM is -7.44%.
Turning to `CCN(CC)c1ccc2ccc(C(=O)O)cn12`, the cytotoxicity at 10 µM came out at 1.42%.
In the case of `Cc1ccc(C(=O)O)cc1S(=O)(=O)N(CC(C)O)c1ccccc1` (stereo not given), the cytotoxicity at 10 µM was 9.83%.
Regarding `CCN1CCN(c2nsc(-c3cccnc3)c2C#N)CC1`, the cytotoxicity at 10 µM was -4.2%.
As to `CCOC(=O)c1nc(CN2CCC(NC(=O)C(C)C)CC2)cs1`, the cytotoxicity at 10 µM is -2.98%.
Next, `CNc1snc(C)c1C(=O)N1CCCC(n2cc(C)cn2)C1` (stereo not given): -3.42%; `Cc1[nH]/c(=N/C(=O)Cn2nc(N3CCOCC3)ccc2=O)sc1C`: 1.81%.
Consider `O=C1CC(c2ccc(CO)o2)c2cnn(Cc3ccco3)c2N1` (stereo not given), for which the cytotoxicity at 10 µM is 2.77%.
In the case of `Cc1cc(N(C)C)nc(N2CCCC2c2cccnc2)n1` (stereo not given), the cytotoxicity at 10 µM is -14.1%.
Under `Cc1ccc(C(=O)N2CCC(Oc3ccc(C)c(C)c3)CC2)c(=O)[nH]1` stands 12.9%; under `O=C(N[C@@H]1CNCCC[C@H]1O)c1ccc(OCCN2CCOCC2)cc1`, 3.11%.
On to `COc1cc(C)ccc1OCCC(=O)N1CCCC(n2cncn2)C1` (stereo not given), for which the cytotoxicity at 10 µM was -2.69%.
For `COCCc1ncc(CNC2(c3ccc(Cl)cc3Cl)CC2)cn1`, the cytotoxicity at 10 µM is -15.8%.
Next, `Cc1cnc(CNC(=O)CCCn2cnc3ccccc3c2=O)cn1`: -7.2%; `COC(=O)[C@H](C)NC(=O)CSCc1nc2sc(C(C)C)cc2c(=O)[nH]1`: 2.87%; `CCOC(=O)c1nc(CC(=O)Nc2ccc3cc[nH]c3c2)no1`: 7.12%.
With `CC(O)CN1CCN(C(=O)c2cccn2Cc2cccnc2)CC1` (stereo not given), the cytotoxicity at 10 µM was -9.15%.
`CN1CCN(C(=O)c2cccc(S(=O)(=O)NCC3(C)COC3)c2)CC1`: the cytotoxicity at 10 µM is -14.1%.
Regarding `O=C(NCCCn1cncn1)NCC(c1ccco1)N1CCCCC1` (stereo not given), the cytotoxicity at 10 µM worked out at 0.987%.
On to `COc1cnc(N2C[C@@H](CN3CCOCC3)C[C@H](CO)C2)nc1`, for which the cytotoxicity at 10 µM was -6.16%.
Under `O=C(NCCCN1CCOCC1)Nc1cnc2cc(Cl)ccc2c1O` stands 1.29%; under `CN(Cc1ccco1)C(=O)C1=NN(C)C(=O)CC1`, -144%.
Consider `Cc1ccccc1CN(C)C(=O)CN1CCCC(Cn2cncn2)C1` (stereo not given), for which the cytotoxicity at 10 µM is -2.87%.
Next, `O=C(O)c1cc(-n2cc3c(n2)CCC3)cc(S(=O)(=O)NC2CCCC2)c1`: -2.05%; `Cc1ccc(S(=O)(=O)Nc2ccc(=O)n(C)c2)c(Br)c1`: 0.802%.
Consider `CN(Cc1csc(-c2cccs2)n1)C(=O)CCn1ccccc1=O`, for which the cytotoxicity at 10 µM was determined as 22.7%.
Turning to `CCn1cnnc1CCNCc1c[nH]nc1-c1ccc(F)cc1`, the cytotoxicity at 10 µM was 1.31%.
`CSc1ccc(NCc2csc(CS(C)(=O)=O)n2)cc1F`: the cytotoxicity at 10 µM was -9.99%.
Consider `CC(C)c1cc(C(=O)NCCc2nc(-c3ccncc3)n[nH]2)[nH]n1`, for which the cytotoxicity at 10 µM is -0.01%.
Take `CCc1ccc(-n2c(=O)[nH]c3nc(N4CCSCC4)ncc3c2=O)cc1`: the cytotoxicity at 10 µM is -4.14%.
As for `COC[C@H]1CC[C@H]2[C@H](CCN2S(=O)(=O)c2ccccc2)O1`, the cytotoxicity at 10 µM is -1.45%.
Turning to `CCC(=O)N1CCC(c2nc(N3CCOCC3)ncc2S(C)(=O)=O)CC1`, the cytotoxicity at 10 µM was found to be 3.65%.
Turning to `COc1cccc(CN(C)C(=O)c2csc(-c3nnc[nH]3)n2)c1`, the cytotoxicity at 10 µM is -14.4%.
Under `CCO[C@H]1CC[C@H]2[C@@H]1OCCN2C(=O)COc1ccccc1` stands -88.5%; under `CC1(C)CNC(=O)c2nc(-c3n[nH]c(=O)[nH]3)[nH]c2C1`, -4.07%.
Next, `CCOc1nnc(CN2CCOC(CNc3cccnn3)C2)s1` (stereo not given): 1.82%; `CC(C)NC1CCc2c(ccc(=O)n2CC2CC2)C1` (stereo not given): -76.5%; `Cc1cnn(CC2CN(Cc3nc4ccccc4nc3C)CCO2)c1` (stereo not given): -4.02%.
Under `CC(C)(C)n1nnnc1CN(Cc1ccccc1)Cc1ccccc1Cl` stands 8.56%; under `CC(C)(CN)NS(=O)(=O)c1c(F)cccc1F`, -8.89%.
With `Cc1c[nH]nc1C1CCN(S(=O)(=O)N(C)C)CC1`, the cytotoxicity at 10 µM amounted to 0.462%.
As to `Cc1cc(N2CCCN(C(=O)Cc3ccc(O)c(Cl)c3)CC2)ccn1`, the cytotoxicity at 10 µM is -17.3%.
`Nc1nccc(N2CCCC(CO)(CCOc3ccccc3)C2)n1` (stereo not given): the cytotoxicity at 10 µM turned out to be 46.7%.
Regarding `CN1CCN([C@@H]2CCN(CC3CCOC3)[C@H]2Cc2cnn(C)c2)CC1` (stereo not given in full), the cytotoxicity at 10 µM is 5.25%.
Regarding `Cc1nc(CN(C)C(=O)c2ccc(Cn3cnnn3)cc2)cs1`, the cytotoxicity at 10 µM was -15.4%.
Next, `COc1cccc2c1ccn2CCNC(C)=O`: 1.89%; `COc1c(CNCCC(=O)NC2CCCC2)c(C(C)C)nn1C`: -4.41%.
For `O=c1[nH]c2ccccc2cc1CNCCCN1CCOCC1`, the cytotoxicity at 10 µM is -17.5%.
Consider `CN(C)CCN1C[C@@H]2CN(S(=O)(=O)c3ccccc3)C[C@@H]2C1=O`, for which the cytotoxicity at 10 µM was -112%.
`Cc1ccccc1OCCSc1nnc(CC2CCS(=O)(=O)C2)n1C` (stereo not given): the cytotoxicity at 10 µM is 1.27%.
As to `O=C(COC1CCCC1)N1CC[C@H]2OCC[C@@]2(COCC2CC2)C1`, the cytotoxicity at 10 µM turned out to be 1.52%.
